CHOP UPR activ: apoptotic UPR (CHOP) activation | CHO-CHOP luciferase reporter, luminescence; percent of tunicamycin response over DMSO baseline | activation, % at 10 µM | hit rate 0.34% among 330,000;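 active = at 10 µM dose, activation of 40% or more, normalized to positive control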;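 also: 100% = tunicamycin at 10 µg/mL and 0% = DMSO alone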
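Assay system: CHO cells with stable CHOP pathway luciferase reporter; Buffer or medium: F12 plus 10% serum; Times: 16-18 h cell attachment, then 6 h compound exposure, 37 °C; Signal: luciferase luminescence; Read-out basis: percent activation relative to tunicamycin control; Control set: tunicamycin high control, DMSO low control.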
XBP1 UPR activ: activators of adaptive arm of unfolded protein response (XBP1). activation, % at 20 µM. hit rate 0.33% among 330,000. CHO-XBP1 luciferase reporter, IRE1-XBP1 UPR activation, luminescence; percent of tunicamycin response, DMSO as zero. AID 463104;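 active = versus positive control, 20 µM dose yields 30% or more activation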;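 also: 100% = tunicamycin at 10 µg/mL and 0% = DMSO only wells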
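Test system: CHO-XBP1 luciferase reporter cells | Buffer or medium: Serum-containing F12 medium, 10% FBS | Schedule: 6 h compound exposure at 37 °C, 5% CO2 | Detection: Steady-Glo luciferase glow luminescence, 10 min after reagent addition | Read-out basis: Activation, % of tunicamycin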
PvdQ acylase: P. aeruginosa PvdQ acylase inhibition | purified PvdQ acylase, fluorescence plate reader | inhibition, % at 10 µM | hit rate 0.063% among 340,000 | AID 488965; in the data active = inhibition above about 30%, passing the limit was not always enough;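 also: 0% = vehicle neutral wells and 100% = reference inhibitor wells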
CHOP inhibitor: blocks CHOP induction under ER stress; CHO-K1 CHOP-promoter luciferase, tunicamycin-induced, 15-18 h; inhibition, % at 10 µM; hit rate 3.8% among 220,000;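 active = compounds that reduced the stress-induced luciferase reporter signal by more than about 70% of percent inhibition, limit read from the data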;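 also: 0% = tunicamycin plus vehicle and 100% = wells without tunicamycin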
* marks the source's active call; other numbers are inactive results; x = not tested or not shown. The entries come from a sample that favours hits as a whole.

SMILES | CHOP UPR activ | XBP1 UPR activ | PvdQ acylase | CHOP inhibitor
CCOc1ccc(C2Nc3ccc4ccccc4c3-c3c2c(=O)oc2ccccc32)cc1 (stereo not given) | 5.3 | 7.8 | -5.0 | 81.0*
CCCCn1c(N)c(N(CC(C)C)C(=O)c2cccc(OCc3ccccc3)c2)c(=O)[nH]c1=O | 0.1 | -3.0 | 9.6 | x
Cc1ccc(NC(=O)c2cc(N3C(=O)C=CC3=O)ccc2N2CCOCC2)cc1 | x | x | 6.8 | 108.5*
O=c1cc(-c2ccccc2Cl)oc2c([N+](=O)[O-])c(O)cc(O)c12 | -0.9 | -5.3 | -6.1 | 76.3*
Cc1cc(Br)c(OCc2ccc(C(=O)N/N=C/c3ccc[nH]3)cc2)c(Br)c1 | 41.4* | 98.8* | 1.4 | x
CCC(=O)c1ccc(N2CCN(C(=O)c3ccccc3F)CC2)c(F)c1 | -1.4 | -1.1 | -3.2 | 20.2
O=C(C1CCCN1S(=O)(=O)c1ccc(Cl)cc1)N1CCOCC1 (stereo not given) | -2.5 | 0.2 | 7.7 | 73.8*
O=C(COC(=O)c1cn(-c2ccccc2)nc1-c1ccccc1)Nc1ncc(Cl)cc1Cl | -1.5 | -3.9 | -12.4 | 77.3*
Cc1cccc(NC(c2ccc(C)s2)c2ccc3ccc(C)nc3c2O)n1 (stereo not given) | 92.9* | 1.9 | -2.8 | 24.3
Cc1ccc(CNS(=O)(=O)NCc2ccccc2)cc1 | 1.3 | -1.9 | -3.4 | 32.0
COc1ccc(-c2cc(C(=O)NCc3ccc(Cl)cc3)no2)cc1OC | 2.3 | 1.8 | 7.0 | 73.3*
C/C(N)=C(/C#N)C(=O)COC(=O)CC1CCCC1 | 3.2 | 1.9 | 1.5 | x
COc1cccc(C2C3=C(N=c4s/c(=C\c5ccccc5O)c(=O)n42)c2ccccc2CC3)c1OC (stereo not given) | 104.8* | 52.1* | x | 21.9
CCOc1cc(CNCc2ccccc2)ccc1OCc1ccc(Cl)cc1 | 2.5 | 5.5 | -15.7 | x
CC(c1ccccc1)N1C(=O)/C(=C/c2ccncc2)SC1=S (stereo not given) | 4.1 | -3.5 | -4.8 | 85.6*
CCOc1ccccc1NC(=O)CN(c1ccc(OC)cc1)S(=O)(=O)c1c(C)noc1C | -1.2 | 9.3 | -0.1 | x
CSc1ccc(CCNS(=O)(=O)c2csc(C(N)=O)c2)cc1 | 1.5 | -1.4 | -9.7 | x
COCCCNC(=O)C[C@H]1C[C@H](C(=O)N(C(C)C)C(C)C)[C@@]2(C)c3[nH]c4ccc(Cl)cc4c3CCN2C1=O | 3.4 | 3.8 | -7.6 | x
CCOc1cc(-c2c(C#N)c(N)nc3c2CCc2ccccc2-3)ccc1O | 3.0 | 1.7 | -12.3 | 78.0*
Cc1ccc(NC(=O)CSc2nnnn2-c2ccc3c(c2)OCO3)cc1C | -4.4 | -4.5 | 1.4 | 92.4*
CC1/C(=N/O)CC(c2ccccc2)N(C)C1c1ccccc1 (stereo not given) | 1.9 | 0.7 | 0.9 | 93.4*
CC1=C(C(=O)OCC2CCCCC2)C(c2ccc(O)cc2)NC(=O)N1 (stereo not given) | -1.1 | -0.2 | 14.0 | x
CC1=NN(c2nc(-c3ccc(C)cc3)cs2)C(=O)C1N=Nc1ccc(C(N)=O)cc1 (stereo not given) | x | x | -11.3 | 106.7*
Cc1nc2sc(C(c3ccco3)N3CCN(c4ccccc4F)CC3)c(O)n2n1 (stereo not given) | 2.0 | -4.5 | -13.5 | 15.2
COc1cc(/C=C2\SC(=O)N(Cc3ccc(Cl)cc3)C2=O)cc([N+](=O)[O-])c1O | x | x | -9.7 | 106.5*
SMILES | CHOP UPR activ | XBP1 UPR activ | PvdQ acylase | CHOP inhibitor
O=C(O)c1cc2nccc(-c3ccco3)n2n1 | 2.0 | 1.5 | 39.1* | -1.9
CCNc1nc(SCC(=O)Nc2ccc(Cl)c(Cl)c2)nc(N(C)C)n1 | 0.4 | 1.3 | -8.0 | 78.6*
CCOc1ccc(NS(=O)(=O)c2ccc(C(=O)NNC(=O)c3ccccc3O)cc2)cc1 | 0.5 | -1.2 | 6.7 | x
CCc1cccc2c(C(=O)COC(=O)c3ccccc3)c[nH]c12 | 2.2 | 1.7 | -12.3 | -0.4
COc1ccc(NC(=O)c2cc(S(=O)(=O)N3CCCCC3)ccc2C)cc1S(=O)(=O)N1CCOCC1 | x | x | -17.8 | x
COc1cc(/C=N/c2oc(-c3ccccc3)cc2C#N)ccc1O | 1.4 | 0.4 | -3.0 | 58.3
CN(C(=O)COn1nnc2ccc(Cl)cc21)C1CCS(=O)(=O)C1 (stereo not given) | -0.5 | -1.1 | 1.8 | x
CCc1ccc(/C=C2\SC(=S)N(CCCC(=O)Nc3nccs3)C2=O)cc1 | 0.9 | -3.6 | -17.9 | 78.4*
C=CCOc1ccc(/C=C2\SC(=S)N(C(C(=O)O)c3ccccc3)C2=O)cc1 (stereo not given) | x | x | 3.8 | 90.3*
CCN(CC)C(=O)C1CCCN(Cc2ccc(F)c(F)c2)C1 (stereo not given) | -1.1 | -0.6 | 1.2 | 85.9*
c1ccc(Nc2nc3ccccc3o2)cc1 | 4.4 | 3.9 | -16.6 | -12.5
COc1ccc(-n2c(C)nc3c(cnn3-c3ccc(C)c(C)c3)c2=O)cc1 | 1.9 | -2.4 | -0.6 | 73.1*
O=C(Oc1cccc2c(O)cccc12)c1ccccc1 | 6.2 | 11.0 | -12.5 | 106.1*
Oc1ccc(/C=C/c2nc(-c3ccccc3O)n(-c3ccccc3)n2)cc1 | 2.8 | 4.4 | -5.8 | 90.3*
CCN(c1ccccc1)S(=O)(=O)c1ccc(Cl)c(C(=O)N(CC2CCCO2)C2CCS(=O)(=O)C2)c1 (stereo not given) | 19.3 | -0.5 | 4.2 | 18.1
C[C@H](NC(=O)c1[nH]cnc1C(=O)Nc1ccccc1)C(=O)OC(C)(C)C | 2.1 | -4.8 | 0.4 | 48.2
O=C(Cc1cccs1)Nc1cccc(-c2nnc(-c3ccco3)o2)c1 | 2.5 | -3.2 | -3.1 | 38.1
Cc1cccc(NC(=S)N(CCc2nc3cc(C)c(C)cc3[nH]2)Cc2cccnc2)c1 | 2.0 | 3.7 | -3.1 | 80.3*
COc1cc(/C=C/c2noc(-c3ccccc3O)n2)cc(OC)c1OC | 0.2 | 2.0 | 2.0 | 53.9
CCCN(CC(=O)Nc1ccc(Cl)cc1Cl)C(=O)c1ccc(=O)[nH]c1 | 1.2 | -6.7 | 13.0 | x
COc1ccccc1N(C(=O)CCl)c1cn(C(C)=O)c2ccccc12 | 35.5 | -3.2 | -3.3 | -62.3
COc1cccc(NC(=O)CN(C)C(C)C(=O)NC(C)c2ccc(Cl)cc2Cl)c1 (stereo not given) | -0.1 | -3.6 | -11.1 | x
Cc1cc2ncn(/N=C/c3cccnc3)c2cc1C | 1.4 | 1.6 | -14.7 | 13.2
CCc1ccc2nc(N3C(=O)C(O)=C(C(=O)c4ccco4)C3c3cccs3)sc2c1 (stereo not given) | 2.8 | 6.0 | 2.2 | 80.2*
CCCCOc1ccc(/C=C/C(=O)Nc2ccc(C(N)=O)cc2)cc1 | -0.3 | -3.5 | 1.3 | -6.7
Cc1noc(C)c1S(=O)(=O)N(CC(=O)Nc1ccc2c(c1)OCO2)c1ccc(C(C)C)cc1 | 7.2 | 0.3 | 3.4 | 80.7*
N#CC(Sc1ccccn1)c1ccc(Cl)cc1 (stereo not given) | 1.3 | -0.5 | 47.8* | -5.2
Cn1c(SCc2ccccc2)nc(C(F)(F)F)cc1=O | -2.1 | 2.0 | -6.7 | 28.5
CCOC(=O)CN1C(=O)/C(=C2\SC(=S)N(NC(=O)c3cccnc3)C2=O)c2ccccc21 | 1.2 | -4.6 | 6.6 | x
COc1ccc(-c2onc3ccc(Cl)cc23)cc1 | 2.7 | 1.8 | 23.4 | 79.1*

Compound activity (PubChem BioAssay)
